Experimental findings from ChEMBL document CHEMBL3351508, “Second-generation antibacterial benzimidazole ureas: discovery of a preclinical candidate with reduced metabolic liability” (J Med Chem, 2014) are described below.

For one series, the system named is Enterococcus faecalis. Nature of the series: Antibacterial activity against Enterococcus faecalis ATCC 29212 by CLSI method. The series is classed as functional. In a few lines:
(§1)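 Broth microdilution MIC in liquid medium following CLSI methods, with ATCC strains. Each run was accepted only if comparator antibiotics fell within their recommended quality-control ranges for the appropriate ATCC strain.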

The next series relates to Enterococcus faecium. Nature of the series: Antibacterial activity against Enterococcus faecium ATCC 49624 by CLSI method. The series is classed as functional. In outline:
as §1

The test system of the next series is Rattus norvegicus. Nature of the series: Dose normalized AUC in rat at 30 mg/kg, po. On the set-up: dose 30 mg/kg, route oral. The series is classed as ADME, organism-based. The following applies: in vivo.
Series [1] concerns Staphylococcus aureus. Briefly: Antibacterial activity against Staphylococcus aureus ATCC 29213 by CLSI method. The format is functional. In outline:
as §1

The test system of series [2] is Staphylococcus aureus. Nature of the series: Antibacterial activity against Staphylococcus aureus ATCC 29213 by CLSI method in presence of human 50% serum. The series is classed as functional. In a few lines: as §1
A further series has as its system Streptococcus pneumoniae. Briefly: Antibacterial activity against Streptococcus pneumoniae ATCC 10015 by CLSI method. The format is functional. In a few lines: as §1
The next series concerns Haemophilus influenzae. Nature of the series: Antibacterial activity against Haemophilus influenzae ATCC 49247 by CLSI method. The format is functional. In a few lines: as §1
The next series deals with DNA gyrase (Escherichia coli, UniProt P0AES4+P0AES6). Nature of the series: Inhibition of […] Escherichia coli DNA gyrase A2B2 using pBR322 plasmid DNA as substrate by coupled enzyme reaction assay. The series is classed as protein-complex assay.
Series [3] deals with Liver microsome. Nature of the series: Drug metabolism in rat liver microsomes assessed as compound formation treated with 30 uM 1-Ethyl-3-(5-(5-fluoropyridin-3-yl)-7-(pyrimidin-2-yl)-1H-benzo-[d]imidazol-2-yl)urea for 1 hr. The series is classed as ADME.
Series [4] in a line: Drug metabolism in monkey liver microsomes assessed as compound formation treated with 30 uM 1-Ethyl-3-(5-(5-fluoropyridin-3-yl)-7-(pyrimidin-2-yl)-1H-benzo-[d]imidazol-2-yl)urea for 1 hr. The format is ADME, Macaca mulatta. To be noted: rhesus monkey.
For series [5], the system named is Liver microsome. Briefly: Drug metabolism in human liver microsomes assessed as compound formation treated with 30 uM 1-Ethyl-3-(5-(5-fluoropyridin-3-yl)-7-(pyrimidin-2-yl)-1H-benzo-[d]imidazol-2-yl)urea for 1 hr. The format is ADME.
The nature of series [6]: Drug metabolism in human liver S9 fractions assessed as compound formation treated with 30 uM 1-Ethyl-3-(5-(5-fluoropyridin-3-yl)-7-(pyrimidin-2-yl)-1H-benzo-[d]imidazol-2-yl)urea for 1 hr. To be noted: s9, 1 h. The format is ADME, subcellular, Liver S9 fraction.
The target of the next series is Cytochrome P450 3A4 (Homo sapiens, UniProt P08684). Nature of the series: Drug metabolism in recombinant CYP3A4 (unknown origin) assessed as compound formation treated with 1 uM 1-Ethyl-3-(5-(5-fluoropyridin-3-yl)-7-(pyrimidin-2-yl)-1H-benzo-[d]imidazol-2-yl)urea for 30 mins. The following applies: recombinant enzyme, 0.5 h, in the assay text read “10 uM” for “1 uM”. The series is classed as ADME. In outline:
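Parent at 1 and 10 μM was incubated with individual recombinant CYP supersomes, with and without NADPH, for 0, 15 and 30 min. Formation of the imine metabolite was quantified by LC-MS/MS.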

Another series has as its target T1, Cytochrome P450 1A2 (Homo sapiens, UniProt P05177).
T1 sequence (P05177 whole entry): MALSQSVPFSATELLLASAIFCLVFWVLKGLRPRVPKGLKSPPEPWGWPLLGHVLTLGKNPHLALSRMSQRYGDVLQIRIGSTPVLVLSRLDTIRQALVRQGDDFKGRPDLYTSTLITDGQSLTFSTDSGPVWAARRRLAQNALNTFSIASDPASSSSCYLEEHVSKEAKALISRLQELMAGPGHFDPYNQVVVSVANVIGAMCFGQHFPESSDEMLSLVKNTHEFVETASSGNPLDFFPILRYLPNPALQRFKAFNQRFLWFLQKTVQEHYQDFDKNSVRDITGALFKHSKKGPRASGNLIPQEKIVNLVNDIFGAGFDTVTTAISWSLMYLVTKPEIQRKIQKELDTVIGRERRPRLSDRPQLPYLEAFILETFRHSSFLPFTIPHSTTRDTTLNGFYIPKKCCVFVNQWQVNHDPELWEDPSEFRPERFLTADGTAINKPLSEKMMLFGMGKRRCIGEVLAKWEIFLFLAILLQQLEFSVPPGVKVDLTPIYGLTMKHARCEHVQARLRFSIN
Nature of the series: Drug metabolism in recombinant CYP1A2 (unknown origin) assessed as compound formation treated with 10 uM 1-Ethyl-3-(5-(5-fluoropyridin-3-yl)-7-(pyrimidin-2-yl)-1H-benzo-[d]imidazol-2-yl)urea for 30 mins. To be noted: recombinant enzyme, 0.5 h.

The target of a further series is Cytochrome P450 2D6 (Homo sapiens, UniProt P10635). Nature of the series: Drug metabolism in recombinant CYP2D6 (unknown origin) assessed as compound formation treated with 10 uM 1-Ethyl-3-(5-(5-fluoropyridin-3-yl)-7-(pyrimidin-2-yl)-1H-benzo-[d]imidazol-2-yl)urea for 30 mins. To be noted: recombinant enzyme, 0.5 h.
Series [7] in a line: Inhibition of Staphylococcus aureus DNA topoisomerase-4 C2E2 using pBR322 plasmid DNA as substrate by coupled enzyme reaction assay.

SMILES strings stand for the structures. Values after ≈ are worked out from the molar mass of the structure shown. Where only a bound is given, the exact number is not on record here.

Chain of Cytochrome P450 2D6 (P10635 whole entry): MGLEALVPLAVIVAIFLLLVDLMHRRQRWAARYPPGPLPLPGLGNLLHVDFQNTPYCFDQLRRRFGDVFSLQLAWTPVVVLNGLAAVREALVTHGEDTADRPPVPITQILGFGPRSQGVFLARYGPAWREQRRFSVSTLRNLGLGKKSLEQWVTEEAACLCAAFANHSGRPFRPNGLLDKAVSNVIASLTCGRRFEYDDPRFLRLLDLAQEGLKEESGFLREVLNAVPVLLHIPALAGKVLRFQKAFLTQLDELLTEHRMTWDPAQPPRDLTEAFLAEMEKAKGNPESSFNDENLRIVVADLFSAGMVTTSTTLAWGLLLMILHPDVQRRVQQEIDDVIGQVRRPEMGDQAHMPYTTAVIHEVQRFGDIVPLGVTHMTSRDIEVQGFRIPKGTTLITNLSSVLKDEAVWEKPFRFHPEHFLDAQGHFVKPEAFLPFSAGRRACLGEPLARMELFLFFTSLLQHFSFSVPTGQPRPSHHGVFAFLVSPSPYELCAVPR
Chain of Cytochrome P450 3A4 (P08684 whole entry): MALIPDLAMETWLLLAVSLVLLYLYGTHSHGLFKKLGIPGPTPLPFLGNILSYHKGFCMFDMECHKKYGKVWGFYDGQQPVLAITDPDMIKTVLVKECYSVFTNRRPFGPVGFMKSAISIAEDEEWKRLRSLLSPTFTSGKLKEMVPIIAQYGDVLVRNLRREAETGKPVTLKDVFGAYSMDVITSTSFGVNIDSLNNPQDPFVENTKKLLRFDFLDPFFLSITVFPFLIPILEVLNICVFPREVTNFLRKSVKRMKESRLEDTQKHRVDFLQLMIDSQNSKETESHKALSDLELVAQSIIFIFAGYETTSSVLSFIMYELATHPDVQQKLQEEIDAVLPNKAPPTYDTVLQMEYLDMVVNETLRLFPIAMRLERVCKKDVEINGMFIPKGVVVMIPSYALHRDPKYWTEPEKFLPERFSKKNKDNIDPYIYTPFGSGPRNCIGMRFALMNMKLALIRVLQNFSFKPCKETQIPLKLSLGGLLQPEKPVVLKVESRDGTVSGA

Consider `CCNC(=O)Nc1nc2cc(-c3ccc(C(O)CC)nc3)c(F)c(-n3cccn3)c2[nH]1` (configuration not stated), for which the MIC against Enterococcus faecalis came to 0.125 µg/mL (≈ 0.295 µM); with Enterococcus faecium, 0.25 µg/mL (≈ 0.59 µM); in the series with Staphylococcus aureus [1], 0.063 µg/mL (≈ 0.149 µM); in the series with Staphylococcus aureus [2] it was 2 µg/mL; with Streptococcus pneumoniae, 0.032 µg/mL (≈ 0.0756 µM). In the series on Rattus norvegicus, this compound registered an AUC/dose of 7.2 microg.hr/mL per mg/kg.
With `CCNC(=O)Nc1nc2cc(-c3ccc([C@@H](O)CC)nc3)c(F)c(-n3cccn3)c2[nH]1`, the MIC with Enterococcus faecalis was 0.063 µg/mL (≈ 0.149 µM); against Enterococcus faecium, 0.5 µg/mL (≈ 1.18 µM); with Staphylococcus aureus [1], 0.063 µg/mL (≈ 0.149 µM); in the series on Staphylococcus aureus [2], 1 µg/mL; in the series with Streptococcus pneumoniae, 0.016 µg/mL (≈ 0.0378 µM). This compound also registered an AUC/dose with Rattus norvegicus of 8.4 microg.hr/mL per mg/kg.
As for `CCNC(=O)Nc1nc2cc(-c3ccc(CN4CCOCC4)nc3)c(F)c(-n3cccn3)c2[nH]1`, the MIC against Enterococcus faecalis is 0.125 µg/mL (≈ 0.269 µM); in the series on Enterococcus faecium, 0.5 µg/mL (≈ 1.08 µM); with Staphylococcus aureus [1], 0.25 µg/mL (≈ 0.538 µM); in the series with Staphylococcus aureus [2] it was 1 µg/mL; in the series on Streptococcus pneumoniae, 0.016 µg/mL (≈ 0.0344 µM). Besides, the AUC/dose with Rattus norvegicus was determined as 13.8 microg.hr/mL per mg/kg.
As for `CCNC(=O)Nc1nc2cc(-c3cccnc3)cc(-c3ncccc3F)c2[nH]1`, the MIC against Enterococcus faecalis was 0.016 µg/mL (≈ 0.0425 µM); against Haemophilus influenzae, 1 µg/mL (≈ 2.66 µM); against Staphylococcus aureus [1], 0.031 µg/mL (≈ 0.0824 µM); in the series on Staphylococcus aureus [2], 1 µg/mL; against Streptococcus pneumoniae it was not above 0.008 µg/mL. At DNA gyrase, this compound registered a Ki of 6 nM.
As for `CCNC(=O)Nc1nc2cc(-c3cnc(C(C)(C)O)nc3)cc([C@H]3CCCO3)c2[nH]1`, the MIC in the series with Enterococcus faecalis is 0.063 µg/mL (≈ 0.153 µM); with Enterococcus faecium, 0.5 µg/mL (≈ 1.22 µM); against Staphylococcus aureus [1], 0.125 µg/mL (≈ 0.305 µM); with Staphylococcus aureus [2] it was 0.25 µg/mL; against Streptococcus pneumoniae, 0.032 µg/mL (≈ 0.078 µM). Also, the AUC/dose in the series on Rattus norvegicus was found to be 4.3 microg.hr/mL per mg/kg.
On to `CCNC(=O)Nc1nc2cc(-c3cncnc3)cc(C3CCCO3)c2[nH]1` (racemic), for which the MIC was determined as 0.5 µg/mL (≈ 1.42 µM) against Enterococcus faecalis; 1 µg/mL (≈ 2.84 µM) against Enterococcus faecium; 1 µg/mL (≈ 2.84 µM) in the series with Staphylococcus aureus [1]; 2 µg/mL in the series on Staphylococcus aureus [2]; 0.125 µg/mL (≈ 0.355 µM) with Streptococcus pneumoniae. The compound further came in with an AUC/dose in the series with Rattus norvegicus of 10.5 microg.hr/mL per mg/kg.
As for `CC1NC(=O)Nc2nc3c(-c4ncccn4)cc(-c4cncc(F)c4)cc3n21` (configuration not stated), the Drug metabolism entry (with Liver microsome [3]; in series [4]; with Liver microsome [5]; in series [6]; on Cytochrome P450 3A4; on Cytochrome P450 1A2) was “metabolite_detected” throughout. The Drug metabolism result at Cytochrome P450 2D6 is reported as “metabolite_detected”.
As for `CCNC(=O)Nc1nc2cc(-c3ccc(C(C)(C)O)nc3)cc(C3CCCO3)c2[nH]1` (racemic), the MIC against Enterococcus faecalis is 0.25 µg/mL (≈ 0.611 µM); in the series on Enterococcus faecium, 1 µg/mL (≈ 2.44 µM); in the series on Staphylococcus aureus [1] it was 0.5 µg/mL (≈ 1.22 µM); in the series with Staphylococcus aureus [2] it was 2 µg/mL; against Streptococcus pneumoniae, 0.063 µg/mL (≈ 0.154 µM). Besides, in the series with Rattus norvegicus, the AUC/dose is 2.6 microg.hr/mL per mg/kg.
Regarding `C=CNC(=O)Nc1nc2cc(-c3cncc(F)c3)cc(-c3ncccn3)c2[nH]1`, the Drug metabolism entry (in the series on Liver microsome [3]; in [4]; with Liver microsome [5]; in series [6]) was “metabolite_detected” in each case.
In the case of `CCNC(=O)Nc1nc2cc(-c3cnc(C(C)(C)O)nc3)cc(-c3ncccc3F)c2[nH]1`, the MIC against Enterococcus faecalis was 0.032 µg/mL (≈ 0.0735 µM); against Haemophilus influenzae, 1 µg/mL (≈ 2.3 µM); in the series on Staphylococcus aureus [1], 0.031 µg/mL (≈ 0.0712 µM); with Staphylococcus aureus [2], 0.25 µg/mL; with Streptococcus pneumoniae, not above 0.008 µg/mL. The Ki was less than 4 nM at DNA gyrase and less than 6 nM in series [7].
Take `CCNC(=O)Nc1nc2cc(-c3ccc(CN4CCOCC4)nc3)c(F)c(-n3cc(C)cn3)c2[nH]1`: the MIC with Enterococcus faecalis is 0.063 µg/mL (≈ 0.132 µM); against Enterococcus faecium, 0.25 µg/mL (≈ 0.522 µM); in the series on Staphylococcus aureus [1], 0.063 µg/mL (≈ 0.132 µM); with Staphylococcus aureus [2], 0.5 µg/mL; in the series with Streptococcus pneumoniae, 0.016 µg/mL (≈ 0.0334 µM). In the series with Rattus norvegicus, this compound came in with an AUC/dose of 1.9 microg.hr/mL per mg/kg.
Take `O=C(Nc1nc2cc(-c3cncc(F)c3)cc(-c3ncccn3)c2[nH]1)NC1CO1` (configuration not stated): the Drug metabolism result (with Liver microsome [3]; in [4]; in the series on Liver microsome [5]; in [6]) was “metabolite_detected” throughout.
Regarding `CCNC(=O)Nc1nc2cc(-c3cnc(C(C)(C)O)nc3)cc(C3CCCO3)c2[nH]1` (racemic), the MIC with Enterococcus faecalis amounted to 0.25 µg/mL (≈ 0.609 µM); against Enterococcus faecium, 0.5 µg/mL (≈ 1.22 µM); with Staphylococcus aureus [1] it was 0.25 µg/mL (≈ 0.609 µM); in the series on Staphylococcus aureus [2] it was 0.5 µg/mL; with Streptococcus pneumoniae it was 0.032 µg/mL (≈ 0.078 µM). In the series with Rattus norvegicus, this compound showed an AUC/dose of 5.5 microg.hr/mL per mg/kg.
With `CCNC(=O)Nc1nc2cc(-c3cc(C)n(Cc4ccccn4)c(=O)c3)c(F)c(-n3cc(C)cn3)c2[nH]1`, the MIC was 0.016 µg/mL (≈ 0.032 µM) with Enterococcus faecalis; 0.032 µg/mL (≈ 0.0639 µM) with Enterococcus faecium; 0.016 µg/mL (≈ 0.032 µM) with Staphylococcus aureus [1]; 0.125 µg/mL in the series on Staphylococcus aureus [2]; 0.008 µg/mL (≈ 0.016 µM) with Streptococcus pneumoniae. The compound further gave an AUC/dose in the series with Rattus norvegicus of 0.2 microg.hr/mL per mg/kg.
